From ChEMBL document CHEMBL2203199, “Heterocycle-functional gramine analogues: solvent- and catalyst-free synthesis and their inhibition activities against cell proliferation” (Eur J Med Chem, 2012)
≈ marks a conversion by molar mass, not a printed value. Calls of active or inactive are those of the source. The rule behind the calls is not given here.

Experiments:
[1] = system: NCI-H460; experiment: Cytotoxicity against human NCI-H460 cells assessed as growth inhibition at 40 ug/mL after 72 hrs by MTT assay; assay type: functional; settings: NCI-H460, 72 h, read-out: GI
How it was run: (§1)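 Growth inhibition by MTT after seeding at 2 × 10⁴ cells per well and growth to subconfluence, with 5-FU as positive control. MTT stock 5 mg/mL in PBS, 4 h formazan formation, then DMSO solubilisation and A570 read. Triplicate wells, three independent experiments, mean ± S.D.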

[2] = system: SGC-7901; experiment: Cytotoxicity against human SGC7901 cells assessed as growth inhibition at 40 ug/mL after 72 hrs by MTT assay; assay type: functional; settings: SGC-7901, 72 h, read-out: GI; how it was run: as §1
[3] = system: NCI-H460; experiment: Cytotoxicity against human NCI-H460 cells after 72 hrs by MTT assay; assay type: functional, cell-based; settings: for IC50: Homo sapiens, NCI-H460, 72 h
How it was run: (§2)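 Cells seeded at 2 × 10⁴ per well and grown to subconfluence before treatment. MTT (5 mg/mL stock in PBS) added, then 4 h incubation for formazan formation. Formazan dissolved in DMSO and absorbance read at 570 nm. IC50 determined from concentration-dependent inhibition. Assays run in triplicate across three independent experiments, reported as mean ± S.D.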

[4] = system: BGC-823; experiment: Cytotoxicity against human BGC823 cells after 72 hrs by MTT assay; assay type: functional, cell-based; settings: for IC50: Homo sapiens, BGC-823, 72 h; how it was run: as §2
[5] = system: SGC-7901; experiment: Cytotoxicity against human SGC7901 cells after 72 hrs by MTT assay; assay type: functional, cell-based; settings: for IC50: Homo sapiens, SGC-7901, 72 h; how it was run: as §2
[6] = system: HepG2; experiment: Cytotoxicity against human HepG2 cells after 72 hrs by MTT assay; assay type: functional, cell-based; settings: for IC50: Homo sapiens, HepG2, 72 h; how it was run: as §2
[7] = system: HepG2; experiment: Cytotoxicity against human HepG2 cells assessed as growth inhibition at 40 ug/mL after 72 hrs by MTT assay; assay type: functional; settings: HepG2, 72 h, read-out: GI; how it was run: as §1
[8] = system: BGC-823; experiment: Cytotoxicity against human BGC823 cells assessed as growth inhibition at 40 ug/mL after 72 hrs by MTT assay; assay type: functional; settings: BGC-823, 72 h, read-out: GI; how it was run: as §1
[9] = system: SGC-7901; experiment: Cytotoxicity against human SGC7901 cells assessed as change in cell morphology at 20 ug/mL after 48 hrs by inverted microscopy; assay type: functional, cell-based
[10] = system: NCI-H460; experiment: Cytotoxicity against human NCI-H460 cells assessed as change in cell morphology at 20 ug/mL after 48 hrs by inverted microscopy; assay type: functional, cell-based

Row | Structure (SMILES) | inhibition of growth at 40 µg/mL [1] [%] | inhibition of growth at 40 µg/mL [2] [%] | IC50 [3] [µg/mL] | IC50 [4] [µg/mL] | IC50 [5] [µg/mL] | IC50 [6] [µg/mL] | inhibition of growth at 40 µg/mL [7] [%] | inhibition of growth at 40 µg/mL [8] [%] | Activity [9] | Activity [10] | Activity [4] | Activity [6] | growth inhibition (GI) [3] [%] | growth inhibition (GI) [4] [%] | growth inhibition (GI) [5] [%] | growth inhibition (GI) [6] [%]
1 | Clc1ccccc1C(Nc1ccccn1)c1c[nH]c2ccccc12 (centres undefined) | 71.4 | 71.4 | 12.2 (≈ 36.5 µM) | 22.7 (≈ 68 µM) | 14.9 (≈ 44.6 µM) | 13.1 (≈ 39.2 µM) | 71.4 | 71.4 | Active | Active |  |  |  |  |  | 
2 | c1ccc(NC(c2ccncc2)c2c[nH]c3ccccc23)nc1 (centres undefined) |  |  | > 100 | > 100 | > 100 | > 100 |  |  |  |  |  |  |  |  |  | 
3 | Cn1cc(C(Nc2ccccn2)c2ccc(Cl)cc2)c2ccccc21 (centres undefined) |  | 70.8 | 32.1 (≈ 92.3 µM) | 30.8 (≈ 88.5 µM) | 25 (≈ 71.9 µM) | 25.5 (≈ 73.3 µM) | 73.6 |  |  |  |  |  |  |  |  | 
4 | Cn1cc(C(Nc2ccccn2)c2ccc(C(F)(F)F)cc2)c2ccccc21 (centres undefined) | 71.4 | 71.4 | 16 (≈ 42 µM) | 16.8 (≈ 44 µM) | 13.8 (≈ 36.2 µM) | 12.9 (≈ 33.8 µM) | 71.4 | 71.4 |  |  |  |  |  |  |  | 
5 | Fc1ccc(C(c2c[nH]c3ccccc23)n2cccn2)cc1 (centres undefined) |  |  | 8.5 (≈ 29.2 µM) | 5.7 (≈ 19.6 µM) | 8.5 (≈ 29.2 µM) | 8 (≈ 27.5 µM) |  |  | Active | Active | Dose-dependent effect | Dose-dependent effect |  |  |  | 
6 | Cn1cc(C(Nc2ccccn2)c2ccncc2)c2ccccc21 (centres undefined) |  |  | 56 (≈ 178 µM) | 47.1 (≈ 150 µM) | 37.9 (≈ 121 µM) | 42.5 (≈ 135 µM) |  |  |  |  |  |  |  |  |  | 
7 | c1ccc(C(Nc2ccccn2)c2c[nH]c3ccccc23)cc1 (centres undefined) |  |  | 35.3 (≈ 118 µM) | 29.4 (≈ 98.2 µM) | 24.9 (≈ 83.2 µM) | 27.6 (≈ 92.2 µM) |  |  |  |  |  |  |  |  |  | 
8 | Clc1ccccc1C(Nc1nc2ccccc2s1)c1c[nH]c2ccccc12 (centres undefined) |  |  | 13.2 (≈ 33.9 µM) | 8.1 (≈ 20.8 µM) | 10.5 (≈ 26.9 µM) | 9 (≈ 23.1 µM) |  |  | Active | Active |  |  |  |  |  | 
9 | Cn1cc(C(Nc2ccccn2)c2ccccn2)c2ccccc21 (centres undefined) |  |  | > 100 | > 100 | > 100 | > 100 |  |  |  |  |  |  |  |  |  | 
10 | Cn1cc(C(Nc2nc3ccccc3s2)c2ccccc2F)c2ccccc21 (centres undefined) |  |  | > 100 | > 100 | > 100 | > 100 |  |  |  |  |  |  |  |  |  | 
11 | Cn1cc(C(Nc2ccccn2)c2ccc(F)cc2)c2ccccc21 (centres undefined) |  |  | 49.1 (≈ 148 µM) | 51.6 (≈ 156 µM) | 51.9 (≈ 157 µM) | 38.6 (≈ 116 µM) |  |  |  |  |  |  |  |  |  | 
12 | FC(F)(F)c1ccc(C(Nc2ccccn2)c2c[nH]c3ccccc23)cc1 (centres undefined) | 71.4 | 71.4 | 8.6 (≈ 23.4 µM) | 10.1 (≈ 27.5 µM) | 13.5 (≈ 36.7 µM) | 12.1 (≈ 32.9 µM) | 71.4 | 71.4 | Active | Active |  |  |  |  |  | 
13 | O=c1[nH]cc(F)c(=O)[nH]1 [FLUOROURACIL] |  |  | 7.2 (≈ 55.4 µM) | 8.2 (≈ 63 µM) | 8.7 (≈ 66.9 µM) | 9.3 (≈ 71.5 µM) |  |  |  |  | Dose-dependent effect | Dose-dependent effect | 66.8 | 66.8 | 66.8 | 66.8
14 | c1ccc(NC(c2ccccn2)c2c[nH]c3ccccc23)nc1 (centres undefined) |  |  | > 100 | 46.9 (≈ 156 µM) | 51.4 (≈ 171 µM) | > 100 |  |  |  |  |  |  |  |  |  | 
15 | Fc1ccc(C(c2c[nH]c3ccccc23)n2cncn2)cc1 (centres undefined) |  |  | 10.7 (≈ 36.6 µM) | 10.3 (≈ 35.2 µM) | 8.2 (≈ 28.1 µM) | 8.4 (≈ 28.7 µM) |  |  |  |  | Dose-dependent effect | Dose-dependent effect |  |  |  | 
16 | Cn1cc(C(Nc2ccccn2)c2ccccc2Cl)c2ccccc21 (centres undefined) |  |  | 66.7 (≈ 192 µM) | 39.2 (≈ 113 µM) | 27.1 (≈ 77.9 µM) | 26.5 (≈ 76.2 µM) |  |  |  |  |  |  |  |  |  | 
17 | Cn1cc(C(Nc2ccccn2)c2ccccc2F)c2ccccc21 (centres undefined) |  |  | 92.6 (≈ 279 µM) | 64.2 (≈ 194 µM) | 86.2 (≈ 260 µM) | 43.2 (≈ 130 µM) |  |  |  |  |  |  |  |  |  | 
18 | Fc1ccccc1C(Nc1ccccn1)c1c[nH]c2ccccc12 (centres undefined) | 71.4 | 71.4 | 24.9 (≈ 78.5 µM) | 37.6 (≈ 118 µM) | 24.5 (≈ 77.2 µM) | 28.7 (≈ 90.4 µM) | 71.4 | 71.4 |  |  |  |  |  |  |  | 
19 | Fc1ccccc1C(Nc1nc2ccccc2s1)c1c[nH]c2ccccc12 (centres undefined) |  |  | 12.1 (≈ 32.4 µM) | 8.1 (≈ 21.7 µM) | 9.4 (≈ 25.2 µM) | 7 (≈ 18.7 µM) |  |  |  |  | Dose-dependent effect | Dose-dependent effect |  |  |  | 
20 | Fc1ccc(C(Nc2ccccn2)c2c[nH]c3ccccc23)cc1 (centres undefined) | 71.4 | 71.4 | 24 (≈ 75.6 µM) | 21.8 (≈ 68.7 µM) | 21.5 (≈ 67.7 µM) | 23 (≈ 72.5 µM) | 71.4 | 71.4 |  |  |  |  |  |  |  | 
21 | Clc1ccc(C(Nc2ccccn2)c2c[nH]c3ccccc23)cc1 (centres undefined) | 71.4 | 71.4 | 17.4 (≈ 52.1 µM) | 22.8 (≈ 68.3 µM) | 19.2 (≈ 57.5 µM) | 18.6 (≈ 55.7 µM) | 71.4 | 71.4 |  |  |  |  |  |  |  | 
22 | CN(C)Cc1c[nH]c2ccccc12 [GRAMINE] |  |  | 74.5 (≈ 428 µM) | 62.8 (≈ 360 µM) | 77.3 (≈ 444 µM) | > 100 |  |  |  |  |  |  |  |  |  | 
